Sampled rows, rich in hits. Any-hit rate of the full collection: about 3.9%.
TIM10 inh – growth inhibitors of isogenic TIM10 control yeast, primary screen, counter-screen for tim10-1 yeast inhibitor project, luminescence, uHTS | S. cerevisiae TIM10 strain growth, BacTiter-Glo luminescence, 24 h | inhibition, % at 10 µM | 1.4% of 330,000 active | AID 463195, 2010;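 active = inhibition of 40% or more at the single tested concentration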;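 also: wild-type TIM10 isogenic control strain grown at permissive 25 °C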
UPR XBP1 act – activators of adaptive XBP1 UPR arm, primary screen, cell-based, CHO-XBP1 luciferase reporter, luminescence, uHTS; activation, % at 20 µM; 0.33% of 330,000 active; AID 463104, 2010; IRE1-XBP1 UPR activation; percent of tunicamycin response, DMSO as zero;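 active = versus positive control, 20 µM dose yields 30% or more activation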;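 also: 100% = tunicamycin at 10 µg/mL and 0% = DMSO only wells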
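incubation = overnight seeding at 37 °C, 6 h compound treatment at 37 °C | assay system = CHO-XBP1 cells stably carrying IRE1-XBP1-driven luciferase reporter | input = 1000 cells per well | detection = luciferase luminescence | dosing = single point, 20 µM final compound, 1% DMSO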
UPR CHOP act – activators of apoptotic CHOP UPR arm, primary screen, cell-based, CHO-CHOP luciferase reporter, luminescence, uHTS; AID 449763, 2010; activation, % at 10 µM; 0.34% of 330,000 active; UPR activation; percent of tunicamycin response over DMSO baseline;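 active = at 10 µM dose, activation of 40% or more, normalized to positive control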;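 also: 100% = tunicamycin at 10 µg/mL and 0% = DMSO alone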
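System: CHO-CHOP luciferase reporter cell line | Buffer or medium: F12 medium containing 10% fetal bovine serum | Doses: One dose, 10 µM in 0.5% DMSO | Times: 6 h compound exposure at 37 °C after overnight seeding | Signal: Luciferase luminescence | Read-out: % activation vs tunicamycin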
tim23-1 inh – growth inhibitors of tim23-1 mutant yeast, primary screen, luminescence, uHTS | inhibition, % at 20 µM | AID 463212, 2010 | S. cerevisiae tim23-1 growth, BacTiter-Glo luminescence, 24 h | 1.3% of 330,000 active;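 active = growth inhibition of the mutant yeast at or above 50%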;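 also: temperature-sensitive mutant grown at 25 °C; plate controls were DMSO-treated mutant yeast for no effect and medium wells lacking yeast for full effect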
tim10-1 inh – growth inhibitors of tim10-1 mutant yeast, primary screen, luminescence, uHTS | S. cerevisiae tim10-1 ts strain growth, BacTiter-Glo, 24 h | inhibition, % at 20 µM | 2.2% of 330,000 active | AID 463190, 2010;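 active = inhibition of at least 40%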;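 also: mutant grown at 25 °C; 0% = DMSO wells with yeast and 100% = wells holding no yeast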
tim10-1 confirm – growth inhibitors of tim10-1 mutant yeast, confirmation, single concentration, luminescence, S. cerevisiae; shares compounds with tim10-1 inh; S. cerevisiae tim10-1 ts strain growth, BacTiter-Glo, 24 h; inhibition, % at 20 µM; 56% of 7,400 active; AID 463213, 2010;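 active = inhibition of yeast growth at or above a set limit in either of two repeat tests at 20 µM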;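 also: tim10-1 mutant grown at permissive 25 °C to find synthetic lethal compounds; 0% = DMSO yeast wells and 100% = medium wells without yeast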
TIM10 conf – growth inhibitors of wild-type TIM10 yeast, confirmation, counter-screen for tim10-1 synthetic lethality project, single concentration, luminescence, S. cerevisiae; inhibition, % at 10 µM; shares compounds with TIM10 inh; S. cerevisiae tim10 strain growth, BacTiter-Glo luminescence, 24 h; AID 463215, 2010; 63% of 4,600 active;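 active = inhibition of yeast growth at or above a set limit in either of two replicates at 10 µM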;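 also: this counterscreen used the strain with wild-type TIM10; 0% = yeast with DMSO and 100% = medium wells lacking yeast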
tim23-1 confirm – tim23-1 mutant yeast growth inhibitors, confirmation, luminescence, single concentration. shares compounds with tim23-1 inh. S. cerevisiae tim23-1 growth, BacTiter-Glo luminescence, 24 h. inhibition, % at 20 µM. 83% of 4,400 active;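 active = inhibition above about 39% in either of two replicate wells at 20 µM, limit read from the data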;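 also: temperature-sensitive tim23-1 mutant grown at 25 °C; 0% = DMSO wells with yeast and 100% = medium wells without yeast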
* hit, by the source's call; . = not tested or not shown.

SMILES | TIM10 inh | UPR XBP1 act | UPR CHOP act | tim23-1 inh | tim10-1 inh | tim10-1 confirm | TIM10 conf | tim23-1 confirm
CCN1CCN(c2cc(N3CCN(C(=O)c4ccco4)CC3)c3c4c(onc24)-c2ccccc2C3=O)CC1 | 14 | -3 | 0 | 17 | 16 | . | . | .
Cc1ccc(NC(=O)C2CCN(c3ncnc4sc(C)c(C)c34)CC2)cc1S(=O)(=O)N(C)C | 8 | -2 | -1 | -7 | -11 | . | . | .
CCn1cc(CNC(=O)C2CCC(=O)N(Cc3ccc(Cl)cc3)C2)cn1 (stereo not drawn) | -3 | -5 | 1 | -6 | -9 | . | . | .
N/C(=N/OC(=O)c1ccccc1Cl)c1ncc([N+](=O)[O-])s1 | 62* | 2 | 28 | 55* | 49* | 50* | 73* | 15
COc1ccc(Cl)cc1CN1CCOCC1 | 9 | 1 | -1 | 12 | 6 | . | . | .
CC(SC#N)C(=O)C12CC3CC(CC(C3)C1)C2 (stereo not drawn) | 55* | -3 | 14 | 66* | 53* | 39* | 41* | 50*
O=S(=O)(c1ccccc1)N1CCN(c2ccnc3cc(Cl)ccc23)CC1 | 16 | 1 | -2 | 63* | 58* | 53* | . | 66*
O=C(NC(=S)Nc1cccc2cc(O)ccc12)c1ccccc1Br | 15 | -8 | 1 | 51* | 46* | 21 | . | 49*
Cc1ccc(C(C)C)c(OCC#CCN2CCOCC2)c1 | 9 | -1 | 1 | 18 | 14 | . | . | .
Cc1ccc(NC(=O)CN2C(=O)S/C(=C/c3ccncc3)C2=O)cc1 | 42* | -3 | -1 | 56* | 45* | 42* | 43* | 51*
CN(C)S(=O)(=O)Oc1ccsc1C(=O)Nc1cccc(Cl)c1 | 22 | 0 | 0 | 26 | 31 | . | . | .
CCc1ccc(NC(=O)COC(=O)Cn2cnc3ccccc32)cc1 | -8 | 0 | 0 | -9 | -12 | . | . | .
COc1ccc([N+](=O)[O-])c(S(=O)(=O)c2ccc(Cl)cc2)n1 | 83* | -9 | -5 | 53* | 75* | 73* | 94* | 86*
COc1cc(/C=C/C(=O)OCC(=O)N(C)C2CCS(=O)(=O)C2)ccc1OC(F)F (stereo not drawn) | -3 | -3 | 0 | -12 | -1 | . | . | .
O=C1c2ccccc2-c2onc3ccc(Oc4ccccc4)c1c23 | 57* | -10 | -2 | 77* | 76* | 59* | 68* | 85*
O=C(O)COc1ccccc1/C=N/NC(=O)c1cc(-c2ccc(Cl)cc2)nc2ccccc12 | 34 | -2 | 0 | 49 | 31 | . | . | .
COc1ccccc1-c1nnc(SC(C)C(=O)Nc2ccc(C(N)=O)cc2)o1 (stereo not drawn) | -7 | -2 | 2 | -6 | -11 | . | . | .
O=c1c2ccccc2oc2ccc(-c3ccc4[nH]ccc4c3)cc12 | 41* | 6 | 7 | 62* | 42* | 39* | 66* | 74*
O=C(NCc1ccc(F)cc1)c1cc(C(=O)C2CC2)c[nH]1 | 13 | -3 | 0 | 16 | 20 | . | . | .
CCOC(=O)c1ccccc1NC(=O)CSc1nnnn1C1CCCCC1 | 36 | -1 | -1 | 53* | 43* | 19 | . | 34
Cc1ccc(C(c2cc(Cl)c3cccnc3c2O)N2CCN(C)CC2)cc1 (stereo not drawn) | 8 | 15 | 20 | 55* | 41* | 25 | . | 80*
CCN(CC)CCN(C(=O)c1ccc2c(c1)CCCC2)c1nc2cc(OC)c(OC)cc2s1 | 49* | 6 | 7 | 66* | 61* | 40* | 46* | 61*
C/C(=N\Nc1ccc([N+](=O)[O-])cc1)c1ccc(O)cc1 | 24 | 0 | 1 | 70* | 44* | 19 | . | 55*
COCCN(C(=O)COC(=O)c1sccc1C)c1c(N)n(Cc2ccccc2)c(=O)[nH]c1=O | -1 | -7 | 1 | -6 | -17 | . | . | .
Cc1cccc([C@@H]2[C@@H]3C(=O)N(Cc4ccccc4)C(=O)[C@@H]3[C@]3(C)C(=O)N(c4ccc(C(F)(F)F)cc4)C(=O)N23)c1 | 9 | 0 | 0 | 15 | -12 | . | . | .
SMILES | TIM10 inh | UPR XBP1 act | UPR CHOP act | tim23-1 inh | tim10-1 inh | tim10-1 confirm | TIM10 conf | tim23-1 confirm
COc1ccc2c(c1)CCc1sc(NC(=O)c3ccco3)nc1-2 | 19 | 5 | 8 | 42 | 26 | . | . | .
Clc1ccc(/C(Cc2nc3ccccc3[nH]2)=N\Nc2ccccc2)cc1 | 56* | 1 | 7 | 53* | 46* | 22 | 56* | 45*
O=C(Cc1csc(Nc2nc(=S)[nH]c3ccccc23)n1)NCc1ccccc1Cl | 3 | 15 | 0 | 4 | 29 | . | . | .
COc1c(O)c(O)c2oc(-c3ccccc3)cc(=O)c2c1OC | 40* | -2 | 1 | 59* | 50* | 33* | 31* | 56*
COc1ccc(CNC(=O)CN(C)S(=O)(=O)c2ccc3c(c2)OCCO3)cc1OC | 1 | -1 | -3 | 17 | 16 | . | . | .
CCN1C(=O)/C(=C\C(=O)c2cccs2)c2cc(Br)ccc21 | 74* | 0 | -1 | 72* | 49* | 34* | 65* | 25
CC1C/C(=C/c2ccco2)C(=O)/C(=C/c2ccco2)C1 (stereo not drawn) | 34 | 2 | 6 | 54* | 54* | 32* | . | 43*
Oc1ccc(Cl)cc1-c1cc(-c2ccccc2)n[nH]1 | 55* | 6 | 1 | 60* | 43* | 36* | 58* | 22
O=C(Nc1ccc(N2CCN(C(=O)c3cccs3)CC2)cc1)c1ccc([N+](=O)[O-])o1 | 72* | -7 | 33 | 71* | 72* | 74* | 77* | 85*
Cc1ccc2nc(C(Cl)(Cl)Cl)nc(N/N=C/c3ccncc3)c2c1 | 15 | -1 | 0 | -1 | 8 | . | . | .
O=C(O)c1ccc(N/N=C/c2cn(Cc3ccc(F)cc3)c3ccccc23)cc1 | 12 | -1 | 0 | 33 | 2 | . | . | .
NS(=O)(=O)c1ccc(CNC(=O)c2ccc(C(=O)c3ccccc3)cc2)cc1 | -15 | -1 | -3 | -20 | -4 | . | . | .
O=[N+]([O-])c1c(C(Cl)Cl)nn(-c2ccccc2)c1N1CCCC1 | 20 | -3 | 0 | 61* | 61* | 61* | . | 58*
COc1ccc(C(=O)/C=C2/C(=O)Nc3ccccc32)cc1 | 91* | 16 | 20 | 88* | 84* | 88* | 80* | 85*
